# According to article PMC3589821 (Biochemistry, 2013):
# Where a chain is given by its changes, count along the chain named.
# How the values were obtained:
# Ath α-DOX [1] = biological target: T1, Ath α-DOX (Arabidopsis thaliana, UniProt Q9SGH6); assay: X-ray crystal structure, […] Å; assay type: binding; conditions: iron liganded to His-389; water as sixth ligand; pH 8.0
# T1 sequence (Q9SGH6 1-639): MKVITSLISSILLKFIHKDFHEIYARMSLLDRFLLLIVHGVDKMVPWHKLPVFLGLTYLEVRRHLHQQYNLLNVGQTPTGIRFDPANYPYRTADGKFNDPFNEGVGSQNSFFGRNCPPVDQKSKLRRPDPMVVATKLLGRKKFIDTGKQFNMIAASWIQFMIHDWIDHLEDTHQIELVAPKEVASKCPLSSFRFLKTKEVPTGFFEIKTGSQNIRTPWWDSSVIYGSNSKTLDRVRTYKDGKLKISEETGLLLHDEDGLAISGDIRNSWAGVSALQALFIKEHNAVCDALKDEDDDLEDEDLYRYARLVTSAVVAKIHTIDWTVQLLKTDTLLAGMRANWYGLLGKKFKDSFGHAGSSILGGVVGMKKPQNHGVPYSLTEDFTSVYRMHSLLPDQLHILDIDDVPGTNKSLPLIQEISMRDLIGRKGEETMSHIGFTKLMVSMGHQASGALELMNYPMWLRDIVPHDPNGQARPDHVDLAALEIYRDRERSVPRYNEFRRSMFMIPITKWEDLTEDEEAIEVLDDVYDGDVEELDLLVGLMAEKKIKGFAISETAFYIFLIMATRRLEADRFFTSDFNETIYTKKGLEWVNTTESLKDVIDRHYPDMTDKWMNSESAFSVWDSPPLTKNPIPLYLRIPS
# Ath α-DOX [2] = biological target: T2, Ath α-DOX (Arabidopsis thaliana, UniProt Q9SGH6, H318Q); assay: oxygen electrode, oxygenase activity; assay type: biochemical; conditions: co-substrate O2
# T2 sequence (Q9SGH6 1-639 H318Q): T1 sequence (Q9SGH6 1-639) with H318Q
# Ath α-DOX [3] = biological target: T1, Ath α-DOX; assay: oxygen electrode, oxygenase activity; assay type: biochemical; conditions: co-substrate O2
# How it was run: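 Codon-optimized Ath α-DOX (wild type or point mutants) was expressed in E. coli M15 with 1mM IPTG and 250μM δ-aminolevulinic acid at 23°C for 16 h. It was solubilized in 0.7% C10M, purified by IMAC and size exclusion, and dialyzed a week in 20mM TRIS pH 8.0, 150mM NaCl, 0.2% C10M to remove imidazole. O2 consumption was followed by oxygen electrode with αLA, LA or OA substrates. KM values came from triplicate measurements.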
# Ath α-DOX [4] = biological target: T1, Ath α-DOX; assay: oxygen electrode, oxygenase activity; assay type: biochemical; conditions: 1 mM imidazole, 60 min preincubation
compound,measurement,setting,value
C=CC1=C(C)C2=Cc3c(C=C)c(C)c4[n]3[Fe+][n]3c(c(C)c(CCC(=O)O)c3=CC3=NC(=C4)C(C)=C3CCC(=O)O)=CC1=N2 [heme],"X-ray crystal structure, 1.70 Å",Ath α-DOX [1],The heme is liganded to the side chain of His-389
"CCCCC/C=C\C/C=C\CCCCCCCC(=O)O [LA, linoleic acid]",Km,Ath α-DOX [2],18.2 ± 2.4 µM
same,Km,Ath α-DOX [3],23 ± 2 µM
"CC/C=C\C/C=C\C/C=C\CCCCCCCC(=O)O [αLA, α-linolenic acid]",Km,Ath α-DOX [3],36 ± 3.2 µM
c1c[nH]cn1 [imidazole],% reduction in activity at 1 mM,Ath α-DOX [4],50%
"CCCCCCCC/C=C\CCCCCCCC(=O)O [OA, oleic acid]",Km,Ath α-DOX [3],15 ± 1.9 µM
